Bioassay records: PubChem, The Scripps Research Institute Molecular Screening Center
Sampled rows, rich in hits. Any-hit rate of the full collection: about 1.8%.
STAT3 inh-1: IL-6 driven STAT3 reporter inhibitors, primary screen, U3A cells, luciferase, luminescence, MLSCN library; IL-6 STAT3-luciferase reporter; host cell line lacks STAT1; inhibition, % at 5.5 µM; 190,000 tested, 0.89% active;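 active = inhibition above the mean inhibition across all screened compounds plus 3 SD, cut at about 44% in these data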
STAT3 activator: IL-6 driven STAT3 reporter potentiators, primary screen, U3A cells, luciferase, luminescence, MLSCN library | AID 871, 2007 | 190,000 tested, 0.91% active | activation (% of control), % at 5.6 µM | IL-6 STAT3-luciferase reporter; 100% = signal with IL-6 EC80 alone;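 active = activation above the screen-wide mean of compound activation plus 3 SD, cut at about 130% in these data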
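Material: STAT3-luciferase reporter U3A cells; Probe or stimulus: IL-6 (33 ng/mL); Incubation: compound pre-incubation 1 h before IL-6, then 6 h stimulation at 37 °C; Technique: luminescence from STAT3-driven luciferase reporter; Evaluation: % activation versus median of IL-6-stimulated wells; Controls: IL-6-only high control.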
STAT1 inh: STAT1 signaling inhibitors, primary screen, cell-based, HTS, luciferase reporter | NIH 3T3 STAT1-luciferase reporter, IFN-gamma, luminescence | inhibition, % at 5.5 µM | 200,000 tested, 0.35% active | AID 920, 2007;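 active = inhibition above a set limit, the mean inhibition across all tested compounds plus 3 SD, cut at about 34% in these data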
PERK inh: block of dimerizer-induced PERK translation repression, primary screen, PERK inhibitor project, CHO PERK-DD cells, SEAP luminescence, HTS; Eukaryotic translation initiation factor 2-alpha kinase 3 (Homo sapiens), Q9NZJ5; CHO PERK-DD fusion, SEAP luminescence translation reporter; inhibition, % at 5.6 µM; 220,000 tested, 0.17% active;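 active = inhibition above the mean inhibition of all tested compounds plus 3 SD, set separately per screening campaign, cut at about 2.9% in these data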;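 also: PERK kinase domain activated by AP20187 dimerizer at 100 nM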
Target sequence (Q9NZJ5 whole entry, looked up, the tested form may be a part): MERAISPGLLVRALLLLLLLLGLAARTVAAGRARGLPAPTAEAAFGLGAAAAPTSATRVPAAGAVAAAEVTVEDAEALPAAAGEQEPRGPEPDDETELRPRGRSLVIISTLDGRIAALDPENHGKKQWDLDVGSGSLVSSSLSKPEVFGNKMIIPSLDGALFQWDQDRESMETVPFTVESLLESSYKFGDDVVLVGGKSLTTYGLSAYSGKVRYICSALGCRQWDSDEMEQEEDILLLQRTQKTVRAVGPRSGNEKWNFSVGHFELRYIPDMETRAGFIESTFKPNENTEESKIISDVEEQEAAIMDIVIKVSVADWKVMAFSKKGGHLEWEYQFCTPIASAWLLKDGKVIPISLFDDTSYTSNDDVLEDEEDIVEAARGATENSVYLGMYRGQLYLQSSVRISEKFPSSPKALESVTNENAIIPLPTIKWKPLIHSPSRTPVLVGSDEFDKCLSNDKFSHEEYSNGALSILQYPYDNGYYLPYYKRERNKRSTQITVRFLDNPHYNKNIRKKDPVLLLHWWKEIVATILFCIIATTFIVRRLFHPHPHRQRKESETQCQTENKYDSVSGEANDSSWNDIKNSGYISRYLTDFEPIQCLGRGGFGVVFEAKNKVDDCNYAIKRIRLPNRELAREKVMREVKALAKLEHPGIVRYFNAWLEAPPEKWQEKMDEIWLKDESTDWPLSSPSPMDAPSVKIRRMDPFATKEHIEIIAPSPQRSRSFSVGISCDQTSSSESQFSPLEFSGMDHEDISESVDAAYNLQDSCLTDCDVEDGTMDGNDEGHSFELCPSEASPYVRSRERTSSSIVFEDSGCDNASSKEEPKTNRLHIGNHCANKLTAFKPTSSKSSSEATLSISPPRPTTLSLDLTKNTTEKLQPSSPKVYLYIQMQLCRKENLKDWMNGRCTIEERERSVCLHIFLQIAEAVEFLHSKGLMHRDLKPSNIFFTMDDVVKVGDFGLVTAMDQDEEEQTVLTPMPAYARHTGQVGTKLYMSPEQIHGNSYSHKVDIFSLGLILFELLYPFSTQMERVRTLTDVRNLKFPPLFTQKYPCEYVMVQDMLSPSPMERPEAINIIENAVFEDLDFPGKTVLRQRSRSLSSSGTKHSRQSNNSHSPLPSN
STAT3 inh-2: STAT3 reporter inhibitors, retest of hits, confirmation, U3A cells, luciferase, luminescence | IL-6 STAT3 luciferase reporter; cell line lacks STAT1 | shares compounds with STAT3 inh-1 | AID 1265, 2008 | 1,200 tested, 45% active | inhibition, % at 5.7 µM;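 active = inhibition above the hit cutoff computed for the primary STAT3 screen, cut at about 44% in these data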
NFkB inh 2: NF-kB reporter inhibitors in human cells, confirmation, counter-screen for STAT3 inhibitor project, cell-based, HEK293T, luciferase, TNF-alpha stimulus; TNF-alpha induced; 1,200 tested, 36% active; shares compounds with STAT3 inh-1; inhibition, % at 5.7 µM; AID 1308, 2008;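 active = inhibition above the mean of solvent-only control wells plus 3 SD, cutoff set per campaign, cut at about 13% in these data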
STAT1 inh 2: STAT1 reporter inhibitors, IFN-gamma induced, confirmation, counter-screen for STAT3 inhibitor project, cell-based, NIH 3T3, luciferase luminescence | NIH 3T3 STAT1-luciferase reporter | 1,200 tested, 27% active | shares compounds with STAT3 inh-1 | inhibition, % at 5.7 µM;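 active = inhibition above the mean plus 3 SD of solvent-only control wells, limit set per screening run, cut at about 16% in these data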
Of the large screens only hits and unclear results are named; the others gave an inactive call (follow-up assays come after a bar, where shown).

CCOc1ccc(OCc2cccc(C(=O)N3CCCC3)c2)cc1	STAT3 inh-1 53, STAT1 inh 42 | STAT3 inh-2 inactive | NFkB inh 2 17 | STAT1 inh 2 inactive
Cc1nc2nc(-c3ccc(Cl)cc3)cn2nc1C	STAT3 inh-1 66.0 | STAT3 inh-2 inactive | NFkB inh 2 inactive | STAT1 inh 2 inactive
Cc1cc(Cl)c(S(=O)(=O)N2CCN(c3ccc(F)cc3)CC2)cc1OCC(N)=O	STAT3 inh-1 45.0 | STAT3 inh-2 inactive | NFkB inh 2 inactive | STAT1 inh 2 inactive
COC(=O)c1ccccc1OCCCOc1ccc(C)cc1OC	STAT3 inh-1 59 | STAT3 inh-2 inactive | NFkB inh 2 inactive | STAT1 inh 2 inactive
CC(=O)c1ccc(NC(=O)c2ccc(S(=O)(=O)N3CCCC3)cc2)cc1	none
CCOc1ccc(C(=O)Nc2cccc(C)n2)cc1	STAT3 inh-1 57 | STAT3 inh-2 inactive | NFkB inh 2 inactive | STAT1 inh 2 inactive
Cc1nc(CS(=O)(=O)c2ccc(Cl)cc2)sc1C(=O)O	none (no result: STAT3 inh-1, STAT3 activator, STAT1 inh)
COc1ccc(N(C(C)C(=O)N2CCC(Cc3ccccc3)CC2)S(C)(=O)=O)cc1 (stereo not given)	STAT3 inh-1 50 | STAT3 inh-2 46 | NFkB inh 2 inactive | STAT1 inh 2 21
CCOC(=O)C1CCN(C(=O)C(C)N(c2ccc(Oc3ccccc3)cc2)S(C)(=O)=O)CC1 (stereo not given)	STAT3 inh-1 49 | STAT3 inh-2 inactive | NFkB inh 2 inactive | STAT1 inh 2 inactive
CN(C(=O)c1cc2c(s1)-c1ccccc1S(=O)(=O)C2)c1ccccc1	none (no result: STAT3 inh-1, STAT3 activator, STAT1 inh)
CCCCOc1ncnc2c1[nH]c1ccc(OC)cc12	STAT3 inh-1 45.9 | STAT3 inh-2 inactive | NFkB inh 2 inactive | STAT1 inh 2 inactive
CCCCN1C2CCCC1CC(NC(=O)N(C(C)C)C(C)C)C2 (stereo not given)	none
Cc1cc(Cl)c(S(=O)(=O)N2CCN(c3ccccn3)CC2)cc1OCC(N)=O	none
CN(CC1CCCO1)S(=O)(=O)c1ccc(C(=O)Nc2nccs2)cc1 (stereo not given)	none (no result: STAT3 inh-1, STAT3 activator, STAT1 inh)
Brc1ccc(-c2cn3ccccc3n2)s1	STAT3 inh-1 51 | STAT3 inh-2 inactive | NFkB inh 2 inactive | STAT1 inh 2 inactive
COc1ccc(-c2cc3nc(C)cc(N)n3n2)cc1	STAT3 inh-1 69 | STAT3 inh-2 inactive | NFkB inh 2 inactive | STAT1 inh 2 inactive
CC(C)NC(=O)CNc1ccc(C(F)(F)F)cc1[N+](=O)[O-]	none
CCOC(=O)c1c(C)[nH]c(C2=NNC(=Nc3ccc(OCC)cc3)SC2)c1C	STAT3 inh-1 59.7 | STAT3 inh-2 inactive | NFkB inh 2 inactive | STAT1 inh 2 inactive
Cc1ccc([N+](=O)[O-])c(C(=O)N/N=C/c2cccs2)c1	none (no result: STAT3 inh-1, STAT3 activator, STAT1 inh)
Cc1[nH]nc2c1C1(CCN(C(=O)OCc3ccccc3)CC1)C(C#N)=C(N)O2	STAT3 inh-1 49 | STAT3 inh-2 inactive | NFkB inh 2 inactive | STAT1 inh 2 inactive
Cc1ccc(C)c(N2CCN(C(=O)Nc3ccc4c(c3)N(C)C(=O)CS4)CC2)c1	STAT3 inh-1 45 | STAT3 inh-2 inactive | NFkB inh 2 15 | STAT1 inh 2 20
O=c1c2sc(-c3ccccc3)cc2nc2n1CCC2	STAT3 inh-1 48.6 | STAT3 inh-2 inactive | NFkB inh 2 inactive | STAT1 inh 2 inactive
CCN1C(=C2C(=O)c3ccccc3C2=O)C=Cc2ccccc21	none
Cc1sc(NC(=O)c2ccco2)c(C(c2cccnc2)N2CCC(C)CC2)c1C (stereo not given)	STAT3 inh-1 68 | STAT3 inh-2 67 | NFkB inh 2 16 | STAT1 inh 2 inactive
O=C(NC1=NCCS1)c1cc2ccccc2o1	STAT3 inh-1 64 | STAT3 inh-2 inactive | NFkB inh 2 inactive | STAT1 inh 2 inactive
Cc1ccn2cc(-c3cc4ccccc4oc3=O)nc2c1	STAT3 inh-1 74.8 | STAT3 inh-2 43.8 | NFkB inh 2 26.7 | STAT1 inh 2 inactive
O=c1[nH]c(Nc2nc3ccccc3o2)nc2c1CCCC2	STAT3 inh-1 69.4 | STAT3 inh-2 inactive | NFkB inh 2 inactive | STAT1 inh 2 inactive
O=C(Nc1ccc(N2CCN(C(=O)c3ccc(Cl)cc3)CC2)cc1)c1cc2ccccc2o1	STAT3 inh-1 70 | STAT3 inh-2 65 | NFkB inh 2 19 | STAT1 inh 2 inactive
CCN(CC)S(=O)(=O)c1ccc(N2CCOCC2)c(NC(=O)c2c3c(nc4ccccc24)CCC3)c1	none
COCCNC(=S)N1CCC(NC(=O)Nc2ccc(C)cc2)CC1	none
Cc1ccc2[nH]c3c(NCc4ccco4)ncnc3c2c1	STAT3 inh-1 60 | STAT3 inh-2 45 | NFkB inh 2 inactive | STAT1 inh 2 inactive
O=C(c1ccc(S(=O)(=O)c2ccccc2Cl)c([N+](=O)[O-])c1)N1CCCCCC1	none
CCOc1nc2c(c(=O)n(C)c(=O)n2C)n1Cc1ccccc1Cl	STAT3 inh-1 46 | STAT3 inh-2 inactive | NFkB inh 2 inactive | STAT1 inh 2 inactive
O=S(=O)(Nc1nc2ccccc2nc1N1CCc2ccccc2C1)c1ccc(Br)cc1	none
Cc1nn(C)c(C)c1NC(=O)CSc1nc(C2CC2)nc2c1cnn2-c1ccccc1	STAT3 inh-1 50 | STAT3 inh-2 inactive | NFkB inh 2 inactive | STAT1 inh 2 inactive
COC(=O)c1cc2c(s1)-c1cc(F)ccc1OC2	none (no result: STAT3 inh-1, STAT3 activator, STAT1 inh)
Cc1nnc(SCC(=O)c2ccc(Cl)cc2)s1	none
O=C(Nc1ccc(S(=O)(=O)N2CCOCC2)cc1)c1ccc(CN2CCc3ccccc3C2)cc1	STAT3 inh-1 83.2 | STAT3 inh-2 87.7 | NFkB inh 2 42.1 | STAT1 inh 2 33.1
CCCCCCCN1C2=NCCCN2c2ccccc21	none
CC(=Nc1ccc(C)cc1)c1sc2ccccc2c1O	STAT3 inh-1 56 | STAT3 inh-2 inactive | NFkB inh 2 inactive | STAT1 inh 2 inactive
COc1ccc(C2=Nn3c(nnc3-c3ccncc3)SC2)cc1OC	none
CC1=CC(C)(C)N2C(=O)C3(C(C#N)=C(N)Oc4cc(O)ccc43)c3c(C)c(C)cc1c32 (stereo not given)	none
O=C(CCn1cnnn1)Nc1cccc(F)c1	none
O=C(c1ccccc1Sc1ccccc1[N+](=O)[O-])N1CCCCC1	none
O=c1[nH]c(SCc2cccc(Cl)c2)nc2c1CCCC2	none
CCN1/C(=C/c2ccc3ccccc3[n+]2CC)C=Cc2ccccc21	STAT3 inh-1 91.6 | STAT3 inh-2 89.7 | NFkB inh 2 51.7 | STAT1 inh 2 22.4
O=C(Nc1nc2ccccc2[nH]1)c1ccc([N+](=O)[O-])cc1	STAT3 inh-1 55.3 | STAT3 inh-2 inactive | NFkB inh 2 inactive | STAT1 inh 2 inactive
CCOC(=O)COc1cnc2ccccc2n1	none
N=c1c2c(n(Cc3ccc(F)cc3)c3c1CCC3)CCCC2	none
